# Data taken from ChEMBL document CHEMBL1137742, “Facile synthesis of bis(4,5-dihydro-1H-pyrazole-1-carboxamides) and their thio-analogues of potential PGE(2) inhibitory properties” (Eur J Med Chem, 2009).
# Key:
# Rattus norvegicus [1] = test: Antiinflammatory activity in Wister albino rat assessed as inhibition of carrageenan-induced paw edema volume at 50 mg/kg, ip administered 1 hr before carrageenan challenge measured after 4 hrs; assay type: functional; settings: route intraperitoneal
# How it was run: (§1)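 Wistar albino rats of either sex (pregnant females excluded), 160–190 g, 6 per group. Dosed i.p. in DMSO 1 h before 0.1 ml of 1% carrageenan in saline was injected subcutaneously into the right hind paw; DMSO-only controls. Paw volume was read by plethysmometer at 4 h against the initial volume to give oedema volume and % inhibition of oedema.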
# Rattus norvegicus [2] = test: Antiinflammatory activity in Wister albino rat assessed as inhibition of carrageenan-induced paw edema volume at 50 mg/kg, ip administered 1 hr before carrageenan challenge measured after 4 hrs relative to indomethacin; assay type: functional; design: scale not given: the % may be the effect or the level left; settings: route intraperitoneal; how it was run: as §1
# Rattus norvegicus [3] = test: Antiinflammatory activity in Wister albino rat assessed as inhibition of carrageenan-induced paw edema volume at 10 mg/kg, ip administered 1 hr before carrageenan challenge measured after 4 hrs; assay type: functional; settings: route intraperitoneal; how it was run: as §1
# Rattus norvegicus [4] = test: Antiinflammatory activity in Wister albino rat assessed as inhibition of carrageenan-induced paw edema volume at 20 mg/kg, ip administered 1 hr before carrageenan challenge measured after 4 hrs; assay type: functional; settings: route intraperitoneal; how it was run: as §1
# Rattus norvegicus [5] = test: Antiinflammatory activity in ip dosed Wister albino rat assessed as inhibition of carrageenan-induced paw edema volume administered 1 hr before carrageenan challenge measured after 4 hrs; assay type: functional; how it was run: as §1
# Rattus norvegicus [6] = test: Gastrointestinal toxicity in fasted albino rat assessed ulcer index at 50 mg/kg, po administered for 3 days measured after 1 hr of last dose; assay type: organism-based; design: dose 50 mg/kg, route oral; settings: in vivo
# How it was run: (§2)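 Albino rats of either sex (pregnant excluded), 130–150 g, 6 per group, fasted 18 h. Dosed orally for 3 consecutive days in saline with a few drops of Tween 80. Killed 1 h after the last dose; stomach opened along the greater curvature, rinsed, and mucosa examined at 10× for lesions. Ulcer index computed from % incidence/10, mean ulcer number and severity.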
# Rattus norvegicus [7] = test: Antiinflammatory activity against carrageenan-induced inflammation in albino rat 6-day-old air pouch model assessed as inhibition of PGE2 level at 50 mg/kg, po administered prior to carrageenan challenge measured after 6 hrs; assay type: functional
# How it was run: (§3)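 Male albino rats, 200–250 g, 6 per group. Air pouch raised by subcutaneous dorsal air: 20 ml on day 1, 10 ml two days later, 10 ml on day 5. On day 6, oral dosing in saline with a few drops of Tween 80, then 2 ml of 1% carrageenan in saline into the pouch. Exudate was aspirated 6 h later under ether, frozen at −20 °C, and PGE2 measured by ELISA (pg/ml).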
# Rattus norvegicus [8] = test: Gastrointestinal toxicity in fasted albino rat assessed ulcer index at 10 mg/kg, po administered for 3 days measured after 1 hr of last dose; assay type: organism-based; design: dose 10 mg/kg, route oral; settings: in vivo; how it was run: as §2
# Rattus norvegicus [9] = test: Antiinflammatory activity against carrageenan-induced inflammation in albino rat 6-day-old air pouch model assessed as inhibition of PGE2 level at 10 mg/kg, po administered prior to carrageenan challenge measured after 6 hrs; assay type: functional; how it was run: as §3
SMILES,inhibition in vivo at 50 mg/kg (Rattus norvegicus [1]) [%],Activity (Rattus norvegicus [2]) [%],inhibition in vivo at 10 mg/kg (Rattus norvegicus [3]) [%],inhibition in vivo at 20 mg/kg (Rattus norvegicus [4]) [%],ED50 (Rattus norvegicus [5]) [mg/kg],UI (Rattus norvegicus [6]),Activity (Rattus norvegicus [7]) [pg/mL],UI (Rattus norvegicus [8]),Activity (Rattus norvegicus [9]) [pg/mL]
NC(=O)N1N=C(c2ccc(F)cc2)CC1c1ccccc1OCCOc1ccccc1C1CC(c2ccc(F)cc2)=NN1C(N)=O (stereo not given),20.8,30.8,,,,,,,
NC(=O)N1N=C(c2ccccc2)CC1c1ccccc1OCCOc1ccccc1C1CC(c2ccccc2)=NN1C(N)=O (stereo not given),43.2,64,,,,,,,
NC(=S)N1N=C(c2ccccc2)CC1c1ccc(OCCOc2ccc(C3CC(c4ccccc4)=NN3C(N)=S)cc2)cc1 (stereo not given),83.5,123.7,74.4,79.5,23.1,18.5,83.33,,
NC(=S)N1N=C(c2cccs2)CC1c1ccccc1OCCOc1ccccc1C1CC(c2cccs2)=NN1C(N)=S (stereo not given),67.5,100,59.7,61.6,28.8,14.33,96.5,,
Cc1ccc(C2=NN(C(N)=S)C(c3ccc(OCCOc4ccc(C5CC(c6ccc(C)cc6)=NN5C(N)=S)cc4)cc3)C2)cc1 (stereo not given),34.7,51.4,,,,,,,
NC(=S)N1N=C(c2ccccc2)CC1c1ccccc1OCCOc1ccccc1C1CC(c2ccccc2)=NN1C(N)=S (stereo not given),24.5,36.3,,,,,,,
NC(=S)N1N=C(c2ccc(Cl)cc2)CC1c1ccccc1OCCOc1ccccc1C1CC(c2ccc(Cl)cc2)=NN1C(N)=S (stereo not given),55.2,81.8,50.3,53.7,34.6,12.16,110.83,,
Cc1ccc(C2=NN(C(N)=O)C(c3ccccc3OCCOc3ccccc3C3CC(c4ccc(C)cc4)=NN3C(N)=O)C2)cc1 (stereo not given),22.7,33.6,,,,,,,
Cc1ccc(C2=NN(C(N)=S)C(c3ccccc3OCCOc3ccccc3C3CC(c4ccc(C)cc4)=NN3C(N)=S)C2)cc1 (stereo not given),36.8,54.5,,,,,,,
NC(=S)N1N=C(c2ccc(F)cc2)CC1c1ccccc1OCCOc1ccccc1C1CC(c2ccc(F)cc2)=NN1C(N)=S (stereo not given),48,71.1,40.9,43.2,40.8,11.51,114.67,,
NC(=O)N1N=C(c2ccc(Cl)cc2)CC1c1ccccc1OCCOc1ccccc1C1CC(c2ccc(Cl)cc2)=NN1C(N)=O (stereo not given),45.3,67.1,,,,,,,
COc1ccc2c(c1)c(CC(=O)O)c(C)n2C(=O)c1ccc(Cl)cc1 [INDOMETHACIN],,,67.5,,,,,13.49,98.33
